Structures are written as SMILES.

A short description of the first assay: Cytotoxicity against mouse EAC cells assessed as non-viable cells at 100 ug/ml after 2 hrs by trypan blue exclusion assay.
Details: not given
The format is functional, Ehrlich. An outline of the steps:
(§1)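 EAC cells drawn aseptically by needle aspiration of ascitic fluid from previously inoculated mice; suspension at 2.5 × 10^6 cells per ml. Test agents dissolved in DMSO (1 ml) at 100, 50, 25 and 10 µg, then diluted into the cell suspension. Incubation 2 h at 37 °C. Non-viable cell percentage counted by trypan blue exclusion. IC50 taken from the survival ratio versus concentration curve.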
With `N#CC1=C(N)N(c2ccc(S(N)(=O)=O)cc2)C2=C(CCCC2)C1c1ccccc1` (stereo not given), the Activity was 30%.
Still for that read-out and setting: in the case of `COc1ccc(C2C(C#N)=C(N)N(c3ccc(S(N)(=O)=O)cc3)C3=C2CCCC3)cc1` (stereo not given) it was 100%.
Same read-out and setting: in the case of `COc1ccc(C2C(C#N)=C(N)N(c3ccc(S(N)(=O)=O)cc3)C3=C2CCCC3)c2ccccc12` (stereo not given) it was 20%; in that of `N#CC1=C(N)N(c2ccc(S(N)(=O)=O)cc2)C2=C(CCCC2)C1c1cccc([N+](=O)[O-])c1` (stereo not given), 12%.
Same read-out and setting: as for `N#CC1=C(N)N(c2ccc(S(N)(=O)=O)cc2)C2=C(CCCC2)[C@@H]1c1ccc2c(c1)OCO2`, the figure is 100%; as for `COc1cc(C2C(C#N)=C(N)N(c3ccc(S(N)(=O)=O)cc3)C3=C2CCCC3)ccc1O` (stereo not given), 50%.
For `N#CC1=C(N)N(c2ccc(S(N)(=O)=O)cc2)C2=C(CCCC2)C1c1ccccc1Cl` (stereo not given), the Activity is recorded as 10%.
Regarding `N#CC1=C(N)N(c2ccc(S(N)(=O)=O)cc2)C2=C(CCCC2)C1/C=C/c1ccccc1` (stereo not given), the Activity is listed as 70%.
On to `N#CC1=C(N)N(c2ccc(S(N)(=O)=O)cc2)C2=C(CCCC2)C1c1ccccc1O` (stereo not given), for which the Activity turned out to be 100%.
The same measure, in the same setting: as for `CCOc1cc(C2C(C#N)=C(N)N(c3ccc(S(N)(=O)=O)cc3)C3=C2CCCC3)ccc1OC` (stereo not given), the figure is 10%.
For `COc1cccc2c1C(=O)c1c(O)c3c(c(O)c1C2=O)C[C@@](O)(C(=O)CO)C[C@@H]3O[C@H]1C[C@H](N)[C@H](O)[C@H](C)O1` [DOXORUBICIN], the Activity came out at 100%.

A further assay is described as follows: Cytotoxicity against mouse EAC cells after 2 hrs by trypan blue exclusion assay. To be noted: Ehrlich. The format is functional, cell-based. An outline of the steps:
as §1
Consider `N#CC1=C(N)N(c2ccc(S(N)(=O)=O)cc2)C2=C(CCCC2)C1c1ccccc1` (stereo not given), for which the IC50 (as a rule, the midpoint of a concentration-inhibition curve) was over 100 µg/mL.
In turn, `COc1ccc(C2C(C#N)=C(N)N(c3ccc(S(N)(=O)=O)cc3)C3=C2CCCC3)cc1` (stereo not given) had a 50% inhibitory concentration (IC50) of 22.9 µM.
`COc1ccc(C2C(C#N)=C(N)N(c3ccc(S(N)(=O)=O)cc3)C3=C2CCCC3)c2ccccc12` (stereo not given): the IC50 is over 100 µg/mL.
Same read-out and setting: as for `N#CC1=C(N)N(c2ccc(S(N)(=O)=O)cc2)C2=C(CCCC2)C1c1cccc([N+](=O)[O-])c1` (stereo not given), the figure is over 100 µg/mL.
Same read-out and setting: as for `N#CC1=C(N)N(c2ccc(S(N)(=O)=O)cc2)C2=C(CCCC2)[C@@H]1c1ccc2c(c1)OCO2`, the figure is under 22.2 µM; as for `COc1cc(C2C(C#N)=C(N)N(c3ccc(S(N)(=O)=O)cc3)C3=C2CCCC3)ccc1O` (stereo not given), 100 µg/mL; as for `N#CC1=C(N)N(c2ccc(S(N)(=O)=O)cc2)C2=C(CCCC2)C1c1ccccc1Cl` (stereo not given), over 100 µg/mL.
Same read-out and setting: as for `N#CC1=C(N)N(c2ccc(S(N)(=O)=O)cc2)C2=C(CCCC2)C1/C=C/c1ccccc1` (stereo not given), the figure is 23.1 µM; as for `N#CC1=C(N)N(c2ccc(S(N)(=O)=O)cc2)C2=C(CCCC2)C1c1ccccc1O` (stereo not given), 118 µM.
`CCOc1cc(C2C(C#N)=C(N)N(c3ccc(S(N)(=O)=O)cc3)C3=C2CCCC3)ccc1OC` (stereo not given) registered a 50% inhibitory concentration (IC50) of over 100 µg/mL.
Still for that read-out and setting: in the case of `COc1cccc2c1C(=O)c1c(O)c3c(c(O)c1C2=O)C[C@@](O)(C(=O)CO)C[C@@H]3O[C@H]1C[C@H](N)[C@H](O)[C@H](C)O1` [DOXORUBICIN] it was 69.9 µM.

The next assay can be described thus: Cytotoxicity against mouse EAC cells assessed as non-viable cells at 10 ug/ml after 2 hrs by trypan blue exclusion assay. The format is functional, Ehrlich.
Details: not given
In a few lines: as §1
On to `N#CC1=C(N)N(c2ccc(S(N)(=O)=O)cc2)C2=C(CCCC2)C1c1ccccc1` (stereo not given), for which the Activity is 5%.
On the same count and under the same terms, as for `COc1ccc(C2C(C#N)=C(N)N(c3ccc(S(N)(=O)=O)cc3)C3=C2CCCC3)cc1` (stereo not given), the figure is 50%; as for `COc1ccc(C2C(C#N)=C(N)N(c3ccc(S(N)(=O)=O)cc3)C3=C2CCCC3)c2ccccc12` (stereo not given), 0%; as for `N#CC1=C(N)N(c2ccc(S(N)(=O)=O)cc2)C2=C(CCCC2)C1c1cccc([N+](=O)[O-])c1` (stereo not given), 0%.
On the same count and under the same terms, in the case of `N#CC1=C(N)N(c2ccc(S(N)(=O)=O)cc2)C2=C(CCCC2)[C@@H]1c1ccc2c(c1)OCO2` it was 100%.
Consider `COc1cc(C2C(C#N)=C(N)N(c3ccc(S(N)(=O)=O)cc3)C3=C2CCCC3)ccc1O` (stereo not given), for which the Activity is 0%.
On the same count and under the same terms, in the case of `N#CC1=C(N)N(c2ccc(S(N)(=O)=O)cc2)C2=C(CCCC2)C1c1ccccc1Cl` (stereo not given) it was 0%; in that of `N#CC1=C(N)N(c2ccc(S(N)(=O)=O)cc2)C2=C(CCCC2)C1/C=C/c1ccccc1` (stereo not given), 50%; in that of `N#CC1=C(N)N(c2ccc(S(N)(=O)=O)cc2)C2=C(CCCC2)C1c1ccccc1O` (stereo not given), 10%.
On the same count and under the same terms, as for `CCOc1cc(C2C(C#N)=C(N)N(c3ccc(S(N)(=O)=O)cc3)C3=C2CCCC3)ccc1OC` (stereo not given), the figure is 0%; as for `COc1cccc2c1C(=O)c1c(O)c3c(c(O)c1C2=O)C[C@@](O)(C(=O)CO)C[C@@H]3O[C@H]1C[C@H](N)[C@H](O)[C@H](C)O1` [DOXORUBICIN], 17%.

A short description of a further assay: Cytotoxicity against mouse EAC cells assessed as non-viable cells at 25 ug/ml after 2 hrs by trypan blue exclusion assay. The format is functional, Ehrlich.
Details: not given
An outline of the steps:
as §1
Consider `N#CC1=C(N)N(c2ccc(S(N)(=O)=O)cc2)C2=C(CCCC2)C1c1ccccc1` (stereo not given), for which the Activity is given as 10%.
Take `COc1ccc(C2C(C#N)=C(N)N(c3ccc(S(N)(=O)=O)cc3)C3=C2CCCC3)cc1` (stereo not given): the Activity was 90%.
Regarding `COc1ccc(C2C(C#N)=C(N)N(c3ccc(S(N)(=O)=O)cc3)C3=C2CCCC3)c2ccccc12` (stereo not given), the Activity came out at 5%.
Same read-out and setting: in the case of `N#CC1=C(N)N(c2ccc(S(N)(=O)=O)cc2)C2=C(CCCC2)C1c1cccc([N+](=O)[O-])c1` (stereo not given) it was 1%.
On the same count and under the same terms, in the case of `N#CC1=C(N)N(c2ccc(S(N)(=O)=O)cc2)C2=C(CCCC2)[C@@H]1c1ccc2c(c1)OCO2` it was 100%.
As to `COc1cc(C2C(C#N)=C(N)N(c3ccc(S(N)(=O)=O)cc3)C3=C2CCCC3)ccc1O` (stereo not given), the Activity was determined as 2%.
Take `N#CC1=C(N)N(c2ccc(S(N)(=O)=O)cc2)C2=C(CCCC2)C1c1ccccc1Cl` (stereo not given): the Activity came out at 0%.
On to `N#CC1=C(N)N(c2ccc(S(N)(=O)=O)cc2)C2=C(CCCC2)C1/C=C/c1ccccc1` (stereo not given), for which the Activity stood at 70%.
Still for that read-out and setting: in the case of `N#CC1=C(N)N(c2ccc(S(N)(=O)=O)cc2)C2=C(CCCC2)C1c1ccccc1O` (stereo not given) it was 40%; in that of `CCOc1cc(C2C(C#N)=C(N)N(c3ccc(S(N)(=O)=O)cc3)C3=C2CCCC3)ccc1OC` (stereo not given), 5%.
Still for that read-out and setting: as for `COc1cccc2c1C(=O)c1c(O)c3c(c(O)c1C2=O)C[C@@](O)(C(=O)CO)C[C@@H]3O[C@H]1C[C@H](N)[C@H](O)[C@H](C)O1` [DOXORUBICIN], the figure is 25%.

A short description of another assay: Cytotoxicity against mouse EAC cells assessed as non-viable cells at 50 ug/ml after 2 hrs by trypan blue exclusion assay.
Details: not given
The format is functional, Ehrlich. In a few lines: as §1
Consider `N#CC1=C(N)N(c2ccc(S(N)(=O)=O)cc2)C2=C(CCCC2)C1c1ccccc1` (stereo not given), for which the Activity turned out to be 20%.
Same read-out and setting: in the case of `COc1ccc(C2C(C#N)=C(N)N(c3ccc(S(N)(=O)=O)cc3)C3=C2CCCC3)cc1` (stereo not given) it was 100%; in that of `COc1ccc(C2C(C#N)=C(N)N(c3ccc(S(N)(=O)=O)cc3)C3=C2CCCC3)c2ccccc12` (stereo not given), 10%.
The same measure, in the same setting: as for `N#CC1=C(N)N(c2ccc(S(N)(=O)=O)cc2)C2=C(CCCC2)C1c1cccc([N+](=O)[O-])c1` (stereo not given), the figure is 2%; as for `N#CC1=C(N)N(c2ccc(S(N)(=O)=O)cc2)C2=C(CCCC2)[C@@H]1c1ccc2c(c1)OCO2`, 100%.
The same measure, in the same setting: in the case of `COc1cc(C2C(C#N)=C(N)N(c3ccc(S(N)(=O)=O)cc3)C3=C2CCCC3)ccc1O` (stereo not given) it was 30%; in that of `N#CC1=C(N)N(c2ccc(S(N)(=O)=O)cc2)C2=C(CCCC2)C1c1ccccc1Cl` (stereo not given), 5%; in that of `N#CC1=C(N)N(c2ccc(S(N)(=O)=O)cc2)C2=C(CCCC2)C1/C=C/c1ccccc1` (stereo not given), 90%.
Regarding `N#CC1=C(N)N(c2ccc(S(N)(=O)=O)cc2)C2=C(CCCC2)C1c1ccccc1O` (stereo not given), the Activity is recorded as 50%.
On the same count and under the same terms, in the case of `CCOc1cc(C2C(C#N)=C(N)N(c3ccc(S(N)(=O)=O)cc3)C3=C2CCCC3)ccc1OC` (stereo not given) it was 5%; in that of `COc1cccc2c1C(=O)c1c(O)c3c(c(O)c1C2=O)C[C@@](O)(C(=O)CO)C[C@@H]3O[C@H]1C[C@H](N)[C@H](O)[C@H](C)O1` [DOXORUBICIN], 70%.

Values taken from ChEMBL document CHEMBL1177874, “Synthesis and in vitro anticancer screening of some novel 4-[2-amino-3-cyano-4-substituted-5,6,7,8-tetrahydroquinolin-1-(4H)-yl]benzenesulfonamides” (Eur J Med Chem, 2010).
